Assay results published in ChEMBL document CHEMBL3877280, “Discovery of novel rivastigmine-hydroxycinnamic acid hybrids as multi-targeted agents for Alzheimer's disease” (Eur J Med Chem, 2017).
The source made the active and inactive calls. No cut-off for these calls is given here.

How the values were obtained:
[1] = target: Cholinesterase (Homo sapiens) (UniProt P06276); assay: Inhibition of BuChE (unknown origin) at 1 uM using acetylthiocholine iodide as substrate preincubated for 60 mins followed by substrate addition measured after 5 mins by Ellman's method relative to control
Procedure, shortened: (§1)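 Ellman method at 37 °C. BuChE stock made in 0.1% gelatin, diluted to 0.13-0.100 AU/min. Enzyme preincubated with compound for 60 min in 0.1 M phosphate pH 8.0 with 40 µM DTNB, then 20 µM acetylthiocholine iodide added. A412 rate followed for 5 min against an enzyme-free blank; triplicates; percent inhibition from rates.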

[2] = target: Cholinesterase (Homo sapiens) (UniProt P06276); assay: Inhibition of BuChE (unknown origin) at 5 uM using acetylthiocholine iodide as substrate preincubated for 60 mins followed by substrate addition measured after 5 mins by Ellman's method relative to control; procedure, shortened: as §1
Mus musculus [3] = organism: Mus musculus; assay: Cytotoxicity against mouse HT22 cells assessed as reduction in cell viability at 100 uM after 24 hrs by MTT assay; type: toxicity, cell-based; details: ht-22, 24 h
Procedure, shortened: (§2)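 HT22 cells grown in DMEM + 10% FBS at 37 °C, 5% CO2, seeded at 10,000 cells/well. Exposed to compound for 24 h; vehicle-only controls. Viability by MTT, mean ± SEM, n = 6.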

Mus musculus [4] = organism: Mus musculus; assay: Cytotoxicity against mouse HT22 cells assessed as reduction in cell viability at 10 uM after 24 hrs by MTT assay; type: toxicity, cell-based; details: ht-22, 24 h; procedure, shortened: as §2
[5] = target: Amyloid-beta precursor protein (Homo sapiens) (UniProt P05067); assay: Inhibition of HFIP-pretreated amyloid beta (1 to 42) (unknown origin) self-induced aggregation at 10 uM after 24 hrs by thioflavin-T fluorescence assay relative to control
HT-22 = assay: Cytoprotective activity against H2O2-induced cell death in mouse HT22 cells assessed as increase in cell viability at 10 to 30 uM preincubated for 30 mins followed by H2O2 addition measured after 24 hrs by MTT assay; type: functional, cell-based
Procedure, shortened: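 HT22 cells (DMEM/10% FBS, 10,000 cells/well) pretreated with compound for 30 min, then 500 µM H2O2 for 24 h. Viability by MTT; vehicle controls; mean ± SEM, n = 6.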

[6] = Antioxidant activity assessed as DPPH radical scavenging activity at 10 uM incubated under dark condition for 60 mins by spectrophotometric method relative to control; type: functional
Procedure, shortened: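 DPPH scavenging: compound at 10 µM final added to DPPH in ethanol (100 µM final), kept in dark at 25-26 °C for 60 min under dim light. Absorbance read at 517 nm. Capacity = (A1 − A2)/A1 × 100%, with A1 the control absorbance.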

[7] = Copper chelating activity assessed as Cu2+-compound complex formation by measuring bathochromic shift at 10 uM after 30 mins by UV-Visible spectrometric method
Procedure, shortened: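 CuCl2 in water and compound (methanol stock diluted in PBS) brought up in absolute ethanol. Mixture stood 30 min at room temperature, then absorption spectrum recorded at room temperature.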

[8] = Cytoprotective activity against glutamate-induced cell death in mouse HT22 cells assessed as cell viability at 10 to 30 uM preincubated for 30 mins followed by H2O2 addition measured after 24 hrs by MTT assay; type: functional, HT-22
Procedure, shortened: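 HT22 cells (DMEM/10% FBS, 10,000 cells/well) pretreated with compound for 30 min, then 2 mM glutamate for 24 h. Viability by MTT; vehicle controls; mean ± SEM, n = 6.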

Sequence of Cholinesterase (Homo sapiens) (P06276 whole entry): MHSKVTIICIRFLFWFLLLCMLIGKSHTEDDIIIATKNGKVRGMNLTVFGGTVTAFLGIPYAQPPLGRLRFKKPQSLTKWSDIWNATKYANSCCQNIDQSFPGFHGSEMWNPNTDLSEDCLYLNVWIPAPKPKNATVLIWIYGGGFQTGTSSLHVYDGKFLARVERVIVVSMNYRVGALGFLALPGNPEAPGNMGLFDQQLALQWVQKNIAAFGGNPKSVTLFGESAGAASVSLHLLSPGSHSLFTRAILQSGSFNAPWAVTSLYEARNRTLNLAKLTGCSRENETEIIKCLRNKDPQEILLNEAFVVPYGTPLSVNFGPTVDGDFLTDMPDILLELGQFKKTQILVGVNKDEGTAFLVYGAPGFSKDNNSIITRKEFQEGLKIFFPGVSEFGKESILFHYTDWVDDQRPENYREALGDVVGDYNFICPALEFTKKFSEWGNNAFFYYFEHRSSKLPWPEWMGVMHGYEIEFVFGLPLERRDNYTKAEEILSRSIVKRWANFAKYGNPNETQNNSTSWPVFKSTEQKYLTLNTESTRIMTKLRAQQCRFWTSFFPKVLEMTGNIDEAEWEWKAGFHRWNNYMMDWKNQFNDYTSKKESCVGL
Sequence of Amyloid-beta precursor protein (Homo sapiens) (P05067 whole entry): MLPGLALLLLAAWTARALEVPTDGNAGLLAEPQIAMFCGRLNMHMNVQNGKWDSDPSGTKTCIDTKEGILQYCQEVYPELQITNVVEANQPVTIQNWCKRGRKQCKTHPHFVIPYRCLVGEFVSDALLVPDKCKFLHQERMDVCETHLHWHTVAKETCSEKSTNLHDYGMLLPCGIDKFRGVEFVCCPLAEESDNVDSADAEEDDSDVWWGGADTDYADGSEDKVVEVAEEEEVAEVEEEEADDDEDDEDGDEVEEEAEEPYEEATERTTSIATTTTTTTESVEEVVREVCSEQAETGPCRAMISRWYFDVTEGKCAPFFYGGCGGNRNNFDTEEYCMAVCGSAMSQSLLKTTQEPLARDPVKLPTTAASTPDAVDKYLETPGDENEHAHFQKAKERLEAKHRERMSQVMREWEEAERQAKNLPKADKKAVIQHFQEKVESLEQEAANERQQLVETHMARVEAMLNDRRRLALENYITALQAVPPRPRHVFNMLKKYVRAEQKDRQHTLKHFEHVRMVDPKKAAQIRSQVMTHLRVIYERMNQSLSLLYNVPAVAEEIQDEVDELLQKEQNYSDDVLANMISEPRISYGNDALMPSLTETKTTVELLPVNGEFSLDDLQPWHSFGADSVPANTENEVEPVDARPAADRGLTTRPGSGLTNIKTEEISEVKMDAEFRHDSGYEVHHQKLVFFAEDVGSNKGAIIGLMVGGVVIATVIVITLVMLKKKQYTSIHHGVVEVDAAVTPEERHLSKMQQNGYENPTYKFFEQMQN

Structure (SMILES)	inhibition [1] [%]	inhibition [2] [%]	Activity (Mus musculus [3])	Activity (Mus musculus [4])	inhibition [5] [%]	Activity (HT-22)	Activity [6] [%]	Activity [7]	Activity [8] [%]
CCN(C)C(=O)Nc1cccc(NC(=O)/C=C/c2ccc(O)c(OC)c2)c1	19.4	36.6	Toxic	Non-Toxic	2.2	Active	24.1	–	–
CCN(C)C(=O)Oc1cccc(CNC(=O)/C=C/c2ccc(O)c(OC)c2)c1	87.9	97.9	Toxic	Non-Toxic	3.2	–	17.9	–	–
Nc1c(/N=N/c2ccc(-c3ccc(/N=N/c4cc(S(=O)(=O)O)c5ccccc5c4N)cc3)cc2)cc(S(=O)(=O)O)c2ccccc12	–	–	–	–	86.5	–	–	–	–
O=C(O)/C=C/c1ccc(O)c(O)c1	–	–	–	–	–	–	64.6	–	–
CCN(C)C(=O)Oc1cccc(NC(=O)/C=C/c2ccc(O)c(OC)c2)c1	98	98.3	Toxic	Non-Toxic	13.2	Active	19.5	–	–
CCN(C)C(=O)Oc1cccc([C@H](C)N(C)C)c1	61	93	–	–	–	–	–	–	–
COc1cc(/C=C/C(=O)O)ccc1O	–	–	–	–	–	–	19.9	–	–
CCN(C)C(=O)Oc1cccc(CCNC(=O)/C=C/c2ccc(O)c(O)c2)c1	76.3	92	Toxic	Non-Toxic	85.3	Active	51.7	Active	–
CCN(C)C(=O)Nc1cccc(NC(=O)/C=C/c2ccc(O)c(O)c2)c1	13.8	24.4	Toxic	Non-Toxic	82.5	Active	64.7	–	56.9
CCN(C)C(=O)Oc1cccc(CNC(=O)/C=C/c2ccc(O)c(O)c2)c1	80.8	97	Toxic	Non-Toxic	77.6	Active	69.7	–	–
CCN(C)C(=O)Oc1cccc(CCNC(=O)/C=C/c2ccc(O)c(OC)c2)c1	72.3	96.6	Toxic	Non-Toxic	2.2	Active	18.1	–	–
CCN(C)C(=O)Oc1cccc(NC(=O)/C=C/c2ccc(O)c(O)c2)c1	49.6	91	Toxic	Non-Toxic	73.2	Active	37	–	52.9
